# Reference: ChEMBL document CHEMBL4138201, “Synthesis and biological evaluation of sulfur-containing shikonin oxime derivatives as potential antineoplastic agents” (Eur J Med Chem, 2018)
# Active and inactive are the calls of the source. The rule behind the calls is not given here.
# Key:
# [1] = test system: HCT-15; test: Cytotoxicity against human HCT15 cells after 48 hrs by MTT assay; assay type: functional, cell-based; details: HCT-15, 48 h
# In short: (§1)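 MTT colorimetric assay. Shikonin and 5-fluorouracil served as reference agents. IC₅₀ obtained by linear regression of each compound's concentration–response curve.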
# [2] = test system: MGC-803; test: Cytotoxicity against human MGC803 cells after 48 hrs by MTT assay; assay type: functional, cell-based; details: MGC-803, 48 h; in short: as §1
# [3] = test system: Bel-7402; test: Cytotoxicity against human Bel7402 cells after 48 hrs by MTT assay; assay type: functional, cell-based; details: Bel-7402, 48 h; in short: as §1
# [4] = test system: MCF7; test: Cytotoxicity against human MCF7 cells after 48 hrs by MTT assay; assay type: functional, cell-based; details: MCF7, 48 h; in short: as §1
# [5] = Cytotoxicity against human HSF cells after 48 hrs by MTT assay; assay type: cell-based; in short: as §1
# [6] = Induction of NO release in phosphate buffer at pH 7.4 at 0.1 mM measured after 1 hr in presence of N-acetylcysteine by Griess assay; assay type: functional
# In short: (§2)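 Percentage of NO released in vitro measured by Griess assay against a standard curve. Incubation in 0.5 mM N-acetylcysteine, read hourly from 1 to 6 h.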
# [7] = Induction of NO release in phosphate buffer at pH 7.4 at 0.1 mM measured after 2 hrs in presence of N-acetylcysteine by Griess assay; assay type: functional; in short: as §2
# [8] = Induction of NO release in phosphate buffer at pH 7.4 at 0.1 mM measured after 3 hrs in presence of N-acetylcysteine by Griess assay; assay type: functional; in short: as §2
# [9] = Induction of NO release in phosphate buffer at pH 7.4 at 0.1 mM measured after 4 hrs in presence of N-acetylcysteine by Griess assay; assay type: functional; in short: as §2
# [10] = Induction of NO release in phosphate buffer at pH 7.4 at 0.1 mM measured after 5 hrs in presence of N-acetylcysteine by Griess assay; assay type: functional; in short: as §2
# [11] = Induction of NO release in phosphate buffer at pH 7.4 at 0.1 mM measured after 6 hrs in presence of N-acetylcysteine by Griess assay; assay type: functional; in short: as §2
# [12] = test system: HCT-15; test: Cell cycle arrest in human HCT15 cells assessed assessed as accumulation at G1 phase at 0.5 uM after 24 hrs by propidium iodide staining-based flow cytometric method (reference value: 36.7%); assay type: functional
# In short: (§3)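 HCT-15 cells seeded in 6-well plates, exposed to 0, 0.5 or 1.0 µM for 24 h, then harvested and stained with propidium iodide. DNA content read by flow cytometry and G1, S and G2/M fractions calculated. Comparison with untreated control by Student's t-test.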
# [13] = test system: HCT-15; test: Cell cycle arrest in human HCT15 cells assessed assessed as accumulation at G1 phase at 1.0 uM after 24 hrs by propidium iodide staining-based flow cytometric method (reference value: 36.7%); assay type: functional; in short: as §3
# [14] = test system: HCT-15; test: Cell cycle arrest in human HCT15 cells assessed assessed as accumulation at S phase at 0.5 to 1.0 uM after 24 hrs by propidium iodide staining-based flow cytometric method; assay type: functional; details: in the assay text read “accumulation at G1 phase” for “accumulation at S phase”; in short: as §3
# [15] = test system: HCT-15; test: Cell cycle arrest in human HCT15 cells assessed assessed as accumulation at G2/M phase at 0.5 to 1.0 uM after 24 hrs by propidium iodide staining-based flow cytometric method; assay type: functional; details: in the assay text read “accumulation at G1 phase” for “accumulation at G2/M phase”; in short: as §3
# [16] = test system: HCT-15; test: Induction of apoptosis in human HCT15 cells assessed as nuclear fragmentation up to 1.0 uM after 24 hrs by Hoechst 33342 staining-based fluorescence microscopic method; assay type: functional, cell-based
# In short: (§4)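 HCT-15 cells incubated 24 h at 0, 0.5 or 1.0 µM, then stained with Hoechst 33342. Nuclei examined by fluorescence for fragmentation, chromatin condensation and staining intensity.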
# [17] = test system: HCT-15; test: Induction of apoptosis in human HCT15 cells assessed as chromatin condensation up to 1.0 uM after 24 hrs by Hoechst 33342 staining-based fluorescence microscopic method; assay type: functional, cell-based; in short: as §4
# [18] = test system: HCT-15; test: Induction of apoptosis in human HCT15 cells assessed as necrotic cells at 0.5 uM after 24 hrs by Annexin-V-FITC/propidium iodide staining based flow cytometry (reference value: 0.005%); assay type: functional
# [19] = test system: HCT-15; test: Induction of apoptosis in human HCT15 cells assessed as late apoptotic cells at 0.5 uM after 24 hrs by Annexin-V-FITC/propidium iodide staining based flow cytometry (reference value: 6.59%); assay type: functional
# [20] = test system: HCT-15; test: Induction of apoptosis in human HCT15 cells assessed as early apoptotic cells at 0.5 uM after 24 hrs by Annexin-V-FITC/propidium iodide staining based flow cytometry (reference value: 2.97%); assay type: functional
# [21] = test system: HCT-15; test: Induction of apoptosis in human HCT15 cells assessed as viable cells at 0.5 uM after 24 hrs by Annexin-V-FITC/propidium iodide staining based flow cytometry (reference value: 90.4%); assay type: functional; details: HCT-15, 24 h, read-out: Activity
# [22] = test system: HCT-15; test: Induction of apoptosis in human HCT15 cells assessed as necrotic cells at 1 uM after 24 hrs by Annexin-V-FITC/propidium iodide staining based flow cytometry (reference value: 0.005%); assay type: functional
# [23] = test system: HCT-15; test: Induction of apoptosis in human HCT15 cells assessed as late apoptotic cells at 1 uM after 24 hrs by Annexin-V-FITC/propidium iodide staining based flow cytometry (reference value: 6.59%); assay type: functional
# [24] = test system: HCT-15; test: Induction of apoptosis in human HCT15 cells assessed as early apoptotic cells at 1 uM after 24 hrs by Annexin-V-FITC/propidium iodide staining based flow cytometry (reference value: 2.97%); assay type: functional
# [25] = test system: HCT-15; test: Induction of apoptosis in human HCT15 cells assessed as viable cells at 1 uM after 24 hrs by Annexin-V-FITC/propidium iodide staining based flow cytometry (reference value: 90.4%); assay type: functional; details: HCT-15, 24 h, read-out: Activity
# [26] = test system: HCT-15; test: Induction of apoptosis in human HCT15 cells assessed as necrotic cells at 2 uM after 24 hrs by Annexin-V-FITC/propidium iodide staining based flow cytometry (reference value: 0.005%); assay type: functional
# [27] = test system: HCT-15; test: Induction of apoptosis in human HCT15 cells assessed as late apoptotic cells at 2 uM after 24 hrs by Annexin-V-FITC/propidium iodide staining based flow cytometry (reference value: 6.59%); assay type: functional
# [28] = test system: HCT-15; test: Induction of apoptosis in human HCT15 cells assessed as early apoptotic cells at 2 uM after 24 hrs by Annexin-V-FITC/propidium iodide staining based flow cytometry (reference value: 2.97%); assay type: functional
# [29] = test system: HCT-15; test: Induction of apoptosis in human HCT15 cells assessed as viable cells at 2 uM after 24 hrs by Annexin-V-FITC/propidium iodide staining based flow cytometry (reference value: 90.4%); assay type: functional; details: HCT-15, 24 h, read-out: Activity
# [30] = test system: HCT-15; test: Induction of apoptosis in human HCT15 cells after 24 hrs by Annexin-V-FITC/propidium iodide staining based flow cytometry; assay type: functional, cell-based
# [31] = test system: HCT-15; test: Induction of apoptosis in human HCT15 cells assessed as increase in Bax protein expression up to 2 uM after 24 hrs by Western blot analysis; assay type: functional, cell-based
# In short: (§5)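 Protein extracted from HCT-15 cells after 24 h at 0, 0.5, 1.0 or 2.0 µM. Bcl-2, Bax and cleaved caspase-3 and -9 immunoblotted, band ratios quantified by densitometry. Student's t-test used.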
# [32] = test system: HCT-15; test: Induction of apoptosis in human HCT15 cells assessed as downregulation of Bcl2 expression at 2 uM after 24 hrs by Western blot analysis; assay type: functional, cell-based; in short: as §5
# [33] = test system: HCT-15; test: Induction of apoptosis in human HCT15 cells assessed as increase in cleaved caspase-3 levels after 24 hrs by Western blot analysis; assay type: functional, cell-based; in short: as §5
# [34] = test system: HCT-15; test: Induction of apoptosis in human HCT15 cells assessed as increase in cleaved caspase-9 levels after 24 hrs by Western blot analysis; assay type: functional, cell-based; in short: as §5
compound,measurement,setting,value
COc1cc(C(CC=C(C)C)SCCC(C)C)c(OC)c2c1/C(=N/O)C=C/C2=N\O (configuration not stated),IC50,[1],1140 nM
same,IC50,[2],3360 nM
same,IC50,[3],5430 nM
same,IC50,[4],27200 nM
same,IC50,[5],> 50000 nM
same,Activity,[6],0.023%
same,Activity,[7],0.027%
same,Activity,[8],0.033%
same,Activity,[9],0.038%
same,Activity,[10],0.029%
same,Activity,[11],0.024%
COc1cc(C(=O)SC(CC=C(C)C)c2cc(OC)c3c(c2OC)/C(=N/O)C=C/C3=N\O)cc(OC)c1OC (configuration not stated),IC50,[1],270 nM
same,IC50,[2],860 nM
same,IC50,[3],450 nM
same,IC50,[4],9230 nM
same,IC50,[5],> 50000 nM
same,Activity,[6],0.049%
same,Activity,[7],0.063%
same,Activity,[8],0.076%
same,Activity,[9],0.091%
same,Activity,[10],0.084%
same,Activity,[11],0.079%
same,Activity,[12],44.1%
same,Activity,[13],49.9%
same,Activity,[14],Active
same,Activity,[15],Active
same,Activity,[16],Active
same,Activity,[17],Active
same,Activity,[18],0.018%
same,Activity,[19],9.43%
same,Activity,[20],4.56%
same,viability at 0.5 µM,[21],86%
same,Activity,[22],0.021%
same,Activity,[23],23.7%
same,Activity,[24],18.3%
same,viability at 1 µM,[25],58%
same,Activity,[26],0.088%
same,Activity,[27],57.3%
same,Activity,[28],20.1%
same,viability at 2 µM,[29],22.4%
same,Activity,[30],Dose-dependent effect
same,Activity,[31],Active
same,Activity,[32],Active
same,Activity,[33],Dose-dependent effect
same,Activity,[34],Dose-dependent effect
COc1ccc(C(=O)SC(CC=C(C)C)c2cc(OC)c3c(c2OC)/C(=N/O)C=C/C3=N\O)cc1 (configuration not stated),IC50,[1],610 nM
same,IC50,[2],930 nM
same,IC50,[3],1090 nM
same,IC50,[4],17000 nM
same,IC50,[5],> 50000 nM
same,Activity,[6],0.038%
same,Activity,[7],0.045%
same,Activity,[8],0.058%
same,Activity,[9],0.064%
same,Activity,[10],0.059%
same,Activity,[11],0.053%
COc1ccc(C(=O)SC(CC=C(C)C)c2cc(OC)c3c(c2OC)/C(=N/O)C=C/C3=N\O)cc1OC (configuration not stated),IC50,[1],390 nM
same,IC50,[2],1170 nM
same,IC50,[3],660 nM
same,IC50,[4],14900 nM
same,IC50,[5],> 50000 nM
same,Activity,[6],0.041%
same,Activity,[7],0.05%
same,Activity,[8],0.063%
same,Activity,[9],0.079%
same,Activity,[10],0.073%
same,Activity,[11],0.065%
